# High-throughput results from PubChem.
# This is a sample that favours compounds with a hit; in the whole collection about 1.4% have one here.
# HKDC1 inh: inhibitors of human hexokinase HKDC1. recombinant HKDC1, G6PDH/diaphorase resazurin coupled fluorescence. Q2TB90. 0.16% of 340,000 active. AID 493160. inhibition, % at 20 µM;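 active = inhibition above about 35% when tested at 20 µM, limit read from the data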;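 note: plate controls were DMSO wells with enzyme for no effect and DMSO wells lacking enzyme for full effect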
#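 Test system: recombinant HKDC1 (HK5) hexokinase enzyme, produced in-house / Doses: 20 µM test compound, 1% DMSO / Timing: 90 min, room temperature / Detection: G6PDH/diaphorase-coupled fluorescence, 1 mM NADP, 100 µM resazurin, 525/613 nm / Control set: DMSO wells with and without enzyme mix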
# Redox H2O2 prof: compounds producing H2O2 with reducing agent – biochemical, NIH compound library profiling, artefact control for MLSCN library redox annotation, primary screen; DTT-dependent redox cycling H2O2, phenol red/HRP absorbance; 100% = 100 µM peroxide control, 0% = buffer; activation, % at 10 µM; 0.03% of 200,000 active; AID 878;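 active = activation of at least 50% relative to the plate's high and low controls in the primary single-dose screen; inactive = activation below 50%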;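 note: compound incubated with DTT at 0.8 mM final as the reducing agent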
# SUMO HTRF inh: inhibitors of human SUMOylation (UBC9); HTRF SUMOylation assay, SAE1/SAE2 + UBC9, in vitro; P63279; 0.36% of 290,000 active; AID 2006; inhibition, % at 35 µM; in the data active = inhibition above about 50%, passing the limit was not always enough
# Target sequence (P63279 whole entry, looked up): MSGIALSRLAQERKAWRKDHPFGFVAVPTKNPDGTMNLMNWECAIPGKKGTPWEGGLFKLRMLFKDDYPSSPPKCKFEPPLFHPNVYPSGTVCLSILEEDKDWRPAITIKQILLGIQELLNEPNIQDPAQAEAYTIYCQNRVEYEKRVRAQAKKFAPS
# Apaf1 inhib: human Apaf-1 inhibition; inhibition, % at 20 µM; O14727; 0.71% of 330,000 active; reconstituted apoptosome caspase-3 activity, DEVD-Rh110 fluorescence; active = inhibition of at least 40% at 20 µM;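 note: plate controls were DMSO wells for no effect and DEVD-CHO caspase inhibitor wells for full effect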
#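 Material: reconstituted apoptosome with Apaf-1, cytochrome c, caspase-9, procaspase-3, dATP. Technique: Rh110 fluorescence intensity. Buffer or medium: pH 7.5 Hepes buffer with CHAPS, BSA, DTT. Times: 30 min plus 50 min, RT.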
# GSTO1 inh: counter-screen for RBBP9 inhibitors: inhibitors of human GSTO1; recombinant GSTO1, activity-based probe fluorescence polarization; inhibition, % at 5.96 µM; P78417; 1.1% of 300,000 active; AID 1974;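 active = inhibition above the campaign mean inhibition plus 3 SD, cut at about 35% in these data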;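 note: 0% = GSTO1-1 with DMSO and 100% = wells lacking GSTO1-1 enzyme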
# Target sequence (P78417 whole entry, looked up): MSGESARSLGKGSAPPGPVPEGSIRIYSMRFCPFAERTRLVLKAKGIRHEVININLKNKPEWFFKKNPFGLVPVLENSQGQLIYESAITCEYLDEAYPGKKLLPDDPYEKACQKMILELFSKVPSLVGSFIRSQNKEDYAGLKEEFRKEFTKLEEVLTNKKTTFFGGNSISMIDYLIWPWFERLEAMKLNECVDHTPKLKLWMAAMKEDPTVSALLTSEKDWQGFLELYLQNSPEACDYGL
# Apaf-1 inh conf: confirmation of Apaf-1 inhibitors; shares compounds with Apaf1 inhib; inhibition, % at 20 µM; 25% of 1,800 active; reconstituted apoptosome, caspase-3 DEVD-Rh110 fluorescence;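 active = mean inhibition of at least 40% at 20 µM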;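 note: plate controls were DMSO wells for no effect and DEVD-CHO caspase inhibitor control wells for full effect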
# Rh110 quench: counter-screen for Apaf-1 inhibitors: fluorescence interference; 1,800 tested, under 10 active; activation (fluorescence interference), % at 20 µM; Rh110 fluorescence interference, quenched caspase reaction; shares compounds with Apaf1 inhib;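 active = signal rise of 40% or more at 20 µM, treated as a fluorescence artifact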
# Active calls of the source: *; nt = no result given.
SMILES,HKDC1 inh,Redox H2O2 prof,SUMO HTRF inh,Apaf1 inhib,GSTO1 inh,Apaf-1 inh conf,Rh110 quench
Cc1cc(/C=C2\SC(=O)N(C)C2=O)c(C)n1-c1ccc(O)cc1,0,nt,74*,71*,25,18,9
OCCN1CCN(CC/C=C2/c3ccccc3Sc3ccc(C(F)(F)F)cc32)CC1,6,nt,nt,58*,-3,11,2
O=Nc1[nH]c(=O)c(/C=C(\O)c2ccccc2)nc1NO,-8,nt,-27,16,nt,nt,nt
O=[N+]([O-])c1ccc(O)c(C=Nc2ccc3nc(-c4ccccc4)[nH]c3c2)c1,-5,0,45,17,-2,nt,nt
O=C(NCCCN1CCCCCC1)c1cc2c(=O)oc3ccccc3c2s1,3,nt,-12,40*,-9,11,6
CN(C)CCCN(C(=O)c1ccc(S(=O)(=O)N2CCCC2)cc1)c1nc2ccc(Br)cc2s1,-7,nt,6,53*,2,13,6
Nc1c(C(=O)NCc2ccc(F)cc2)c2nc3ccccc3nc2n1CCCN1CCOCC1,15,0,45,59*,-4,24,9
Cc1ccc(NCc2ccccc2O)cc1,8,-1,-9,-12,0,nt,nt
C=CCn1c(SCC(=O)NCc2ccccc2)nnc1C1CCCCC1,1,0,24,0,-3,nt,nt
COc1cc(C)c(C)cc1S(=O)(=O)NC1CC(C)(C)NC(C)(C)C1,-3,nt,4,-2,5,nt,nt
NC(=O)c1cc(N)ccc1N1CCCCC1,-9,0,-4,-2,-1,nt,nt
O=C(Nc1ccccc1)c1ccc(CN2CCc3ccccc3C2)cc1,-1,-1,9,7,-7,nt,nt
Cc1cc(N(CCO)CCO)ccc1N=Nc1cc(F)ccc1F,0,0,0,40*,5,22,15
C[C@@H]1CN([C@@H](C)CO)C(=O)c2cc(NC(=O)Nc3ccc(F)cc3)ccc2O[C@@H]1CN(C)Cc1ccc(Oc2ccccc2)cc1,0,nt,nt,42*,nt,11,10
C=CCn1c(SCC(=O)NCCc2ccccc2)nnc1C1CC1,0,nt,nt,42*,6,31,7
CC1(OC(=O)c2ccc(Cl)nc2)C(=O)C=C2C=C(C3CC3)OC=C2C1=O (configuration not stated),nt,nt,nt,-7,24,nt,nt
COc1ccccc1OCC(=O)NCC1CCCN(C(=O)c2ccccc2SC)C1 (configuration not stated),-5,nt,-7,51*,6,10,-1
CN1C(=O)CC(Nc2cccc3cccc(N)c23)C1=O (configuration not stated),16,0,90*,54*,23,12,3
COc1cc2cc(CCCOC(=O)c3ccc4c(c3)OCO4)oc(=O)c2cc1OC,5,nt,nt,6,nt,nt,nt
COc1ccc(CNc2nc3ccccc3n2CCN2CCCCC2)cc1,6,0,9,9,-4,nt,nt
O=C(NCC1CCCCC1)c1cccc(Br)c1,4,nt,14,5,-2,nt,nt
O=C(Cc1cccc(NC(=O)C2CCCN(C(=O)C3CCCCC3)C2)c1)Nc1cccc(C(=O)N2CCOCC2)c1 (configuration not stated),-2,nt,nt,nt,nt,nt,nt
CCN(CC)c1ccc2c(C)c(Cl)c(=O)oc2c1,9,0,15,15,5,nt,nt
NC1=Nc2cccc3cccc1c23,19,-1,28,67*,34,11,8
C(=N\NC1=Nc2cccc3cccc1c23)/c1ccccc1,13,1,-18,25,1,nt,nt
SMILES,HKDC1 inh,Redox H2O2 prof,SUMO HTRF inh,Apaf1 inhib,GSTO1 inh,Apaf-1 inh conf,Rh110 quench
CN(Cc1c(F)cccc1Cl)C(=O)c1ccc(COc2ccccc2)cc1,-2,nt,-3,53*,-1,37,7
CN(C)C(=O)c1ccc(NC(=O)COc2cccc(Oc3ccccc3)c2)cc1,-7,nt,7,61*,1,35,5
O=C(/C=C/c1ccc(F)cc1)NC(=S)NNC(=O)c1cnccn1,-31,nt,-65,-5,4,nt,nt
Cc1nc2c3cc(F)ccc3n(Cc3ccccc3F)c2s1,-3,0,-22,1,1,nt,nt
CC(=O)Nc1cccc(C(=O)NC(C)c2ccc(-n3ccnc3)cc2)c1 (configuration not stated),-2,nt,14,41*,4,35,3
CCC1C(=O)N=C(SCC(=O)Nc2nc3ccccc3s2)NC1=O (configuration not stated),-10,1,13,70*,0,2,9
COC(=O)CN=Cc1c(C)[nH]n(-c2ccccc2)c1=O,-2,-1,21,-11,3,nt,nt
CC[C@]12c3[nH]c4ccc(Cl)cc4c3CCN1C(=O)[C@@H](CC(=O)NCC13CC4CC(CC(C4)C1)C3)C[C@@H]2C(=O)N1CCN(C(=O)c2ccco2)CC1,3,nt,nt,44*,nt,18,7
CCN1CCN(Cc2ccc(NC(=O)c3cc(NC(=O)c4cc(-c5ccc(OC)cc5)n[nH]4)cc(OC)c3)cc2C(F)(F)F)CC1,1,nt,-25,56*,-36,18,5
CC1CCN(S(=O)(=O)c2ccc(NC(=O)CN3C(=O)NC(C)(c4ccccc4)C3=O)cc2)CC1 (configuration not stated),-1,nt,nt,13,-10,nt,nt
Cc1ccc(N(CC(=O)N/N=C/c2ccc(OC3CSC3)cc2)S(=O)(=O)c2ccccc2)cc1,3,0,-6,7,-13,nt,nt
COc1cc(O)c(NC(C)=O)c2nonc12,4,0,nt,87*,7,23,8
CC1CC(C)(C)CC2(C1)NC(=O)N(CC(=O)Nc1ccc3[nH]c(=O)[nH]c3c1)C2=O (configuration not stated),-3,nt,nt,44*,nt,20,7
N#CCN(C(=O)COC(=O)CCCNC(=O)c1ccc(Cl)cc1)c1ccccc1,-3,nt,nt,-17,nt,nt,nt
O=C(Nc1ccc(Cc2ccncc2)cc1)c1cccc([N+](=O)[O-])c1,-8,-1,11,3,5,nt,nt
COc1cccc(CN2CC(C(=O)N3CCN(c4ccc(Cl)cc4)CC3)CCC2=O)c1 (configuration not stated),-3,nt,12,8,0,nt,nt
